Test results reported in ChEMBL document CHEMBL4602714, “Strategic Incorporation of Polarity in Heme-Displacing Inhibitors of Indoleamine-2,3-dioxygenase-1 (IDO1)” (ACS Med Chem Lett, 2020).

Key:
[1] = Unbound intrinsic clearance in human hepatocytes incubated for 120 mins by LC-MS/MS analysis; type: ADME, cell-based, Hepatocyte; conditions: 2 h
[2] = Unbound intrinsic clearance in rat hepatocytes incubated for 120 mins by LC-MS/MS analysis; type: ADME, cell-based, Hepatocyte; conditions: 2 h
[3] = MRT in Wistar Han rat at 0.05 mg/kg, iv administered using cassette dosing by LC-MS/MS analysis; type: ADME, organism-based; conditions: in vivo
Procedure, shortened: (§1)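 Rat cassette PK: single IV dose of 0.05 mg/kg at 1 mL/kg, vehicle DMSO/PEG400/H2O 20/60/20, animals fasted. Reported values are the geometric mean of n = 2 or more.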

[4] = Intrinsic clearance in Wistar Han rat at 0.5 mg/kg, iv or 1 mg/kg, po by LC-MS/MS analysis; type: ADME, organism-based; conditions: in vivo
Procedure, shortened: (§2)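 Rat 2 × 2 PK: IV arm at 0.5 mg/kg (1 mL/kg) and PO arm at 1 mg/kg (2 mL/kg), both in DMSO/PEG400/H2O 20/60/20. Reported values are the geometric mean of n = 2 or more.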

[5] = Unbound volume of distribution in Wistar Han rat at 0.5 mg/kg, iv or 1 mg/kg, po by LC-MS/MS analysis; type: ADME, organism-based; conditions: in vivo; procedure, shortened: as §2
[6] = MRT in Wistar Han rat at 0.5 mg/kg, iv or 1 mg/kg, po by LC-MS/MS analysis; type: ADME, organism-based; conditions: in vivo; procedure, shortened: as §2
[7] = Unbound volume of distribution in Wistar Han rat at 0.05 mg/kg, iv administered using cassette dosing by LC-MS/MS analysis; type: ADME, organism-based; conditions: in vivo; procedure, shortened: as §1
[8] = Volume of distribution in Wistar Han rat at 0.05 mg/kg, iv administered using cassette dosing by LC-MS/MS analysis; type: ADME, organism-based; conditions: in vivo; procedure, shortened: as §1
[9] = Drug metabolism in rat liver microsomes assessed as oxidation of n-propyl group at 30 uM incubated up to 45 mins in presence of NADPH by MetID based LC/MS analysis; type: ADME, Microsome; conditions: 0.75 h
[10] = Drug metabolism in human liver microsomes assessed as oxidation of n-propyl group at 30 uM incubated up to 45 mins in presence of NADPH by MetID based LC/MS analysis; type: ADME, Microsome; conditions: 0.75 h
[11] = Drug metabolism in human hepatocytes assessed as oxidation of n-propyl group with aryl amide bond cleavage at 30 uM incubated up to 90 mins in presence of NADPH by MetID based LC/MS analysis; type: ADME, cell-based, Hepatocyte; conditions: 1.5 h
[12] = Clearance in Wistar Han rat at 0.05 mg/kg, iv administered using cassette dosing by LC-MS/MS analysis; type: ADME, organism-based; conditions: in vivo; procedure, shortened: as §1
[13] = Unbound clearance in Wistar Han rat at 0.05 mg/kg, iv administered using cassette dosing by LC-MS/MS analysis; type: ADME, organism-based; conditions: in vivo; procedure, shortened: as §1
[14] = Intrinsic clearance in Wistar Han rat at 0.05 mg/kg, iv administered using cassette dosing by LC-MS/MS analysis; type: ADME, organism-based; conditions: in vivo; procedure, shortened: as §1

Row | CL free [1] | CL free [2] | MRT [3] | Vdu [7] | CL [14] | Structure (SMILES) | further results
1 | < 44 mL/min/kg | < 84 mL/min/kg | 3.2 h |  |  | O=C(Nc1ccc(C2(C(=O)Nc3ccc(F)cc3)COC2)nc1)c1cccc(Cl)c1 | 
2 | 1900 mL/min/kg | 500 mL/min/kg |  |  |  | O=C(Nc1ccc(C2(C(=O)Nc3ccc(Cl)nc3)CCC2)cc1)c1cccc(Cl)c1 | 
3 | 1300 mL/min/kg | 830 mL/min/kg |  |  |  | O=C(Nc1ccc(C2(C(=O)Nc3ccc(F)cc3)CCC2)cn1)c1cccc(Cl)c1 | CL [4]: 4500 mL/min/kg; Vdu [5]: 2200 L/kg; MRT [6]: 5 h
4 | 870 mL/min/kg | 7200 mL/min/kg | 0.7 h | 180 L/kg |  | CCCNC(=O)C1(c2ccc(NC(=O)c3cccc(Cl)c3)cc2)CCC1 | Vd [8]: 4.9 L/kg; Drug metabolism [9]: Metabolite_Detected; Drug metabolism [10]: Metabolite_Detected; Drug metabolism [11]: Metabolite_Detected; clearance [12]: 110 mL/min/kg; CL free [13]: 4100 mL/min/kg
5 | 560 mL/min/kg | 6200 mL/min/kg |  |  |  | CCCNC(=O)C1(c2ccc(NC(=O)c3ccc(F)c(C)c3)cc2)CCC1 | 
6 | 2000 mL/min/kg | 2000 mL/min/kg | 4.3 h | 1100 L/kg | 6000 mL/min/kg | O=C(Nc1ccc(C2(C(=O)Nc3ccc(F)cc3)CCC2)cc1)c1cccc(Cl)c1 | 
7 | 350 mL/min/kg | < 280 mL/min/kg | 3.2 h | 99 L/kg | 590 mL/min/kg | O=C(Nc1ccc([C@]2(C(=O)Nc3ccc(F)cc3)C[C@@H](O)C2)cc1)c1cccc(Cl)c1 | 
8 | 420 mL/min/kg | 250 mL/min/kg | 4.8 h | 420 L/kg | 1600 mL/min/kg | O=C(Nc1ccc(C2(C(=O)Nc3ccc(F)cc3)COC2)cc1)c1cccc(Cl)c1 | 
9 | 390 mL/min/kg | 1700 mL/min/kg |  |  |  | O=C(Nc1ccc(C2(C(=O)NC3CCOCC3)CCC2)cc1)c1cccc(Cl)c1 | 
